Compounds with a hit are over-represented: about 3.5% of the library has one in this group of screens.
RGS4 block: RGS4 inhibitors, primary screen, cell-based, HEK293 M3R inducible RGS4, calcium flux; Fluo-4 calcium flux; active compounds read high; triggered by carbachol at its EC20; AID 463165, 2010; B-score at 10 µM; Regulator of G-protein signaling 4 (Homo sapiens), P49798; 310,000 tested, 0.45% active;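 active means B-score, a plate-corrected calcium signal, over three deviations above library mean, with baseline fluorescence within five deviations of library mean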;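 further: RGS4 expression induced by doxycycline in cells with stable M3 receptor; B-score is computed from the integrated fluorescence ratio over baseline after carbachol; higher B-score means a larger calcium signal and so more RGS4 inhibition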
Target sequence (P49798 whole entry, looked up): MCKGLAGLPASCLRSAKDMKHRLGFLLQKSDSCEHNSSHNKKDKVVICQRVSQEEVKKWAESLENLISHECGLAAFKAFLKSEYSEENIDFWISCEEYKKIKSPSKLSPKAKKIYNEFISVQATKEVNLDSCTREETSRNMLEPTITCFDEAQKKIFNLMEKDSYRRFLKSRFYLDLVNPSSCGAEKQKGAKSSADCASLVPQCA
MrgX1 agonist: agonists of human MrgX1 receptor, primary screen, HEK293 cells, Fluo-4 calcium flux. Fluo-4 calcium fluorescence, agonist mode; active compounds read high. B-score at 10 µM. 310,000 tested, 0.44% active;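 active means calcium response B-score plate-corrected fluorescence ratio at least 3 library SD, with starting fluorescence B-score inside 5 SD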
Target sequence (Q96LB2 whole entry, looked up): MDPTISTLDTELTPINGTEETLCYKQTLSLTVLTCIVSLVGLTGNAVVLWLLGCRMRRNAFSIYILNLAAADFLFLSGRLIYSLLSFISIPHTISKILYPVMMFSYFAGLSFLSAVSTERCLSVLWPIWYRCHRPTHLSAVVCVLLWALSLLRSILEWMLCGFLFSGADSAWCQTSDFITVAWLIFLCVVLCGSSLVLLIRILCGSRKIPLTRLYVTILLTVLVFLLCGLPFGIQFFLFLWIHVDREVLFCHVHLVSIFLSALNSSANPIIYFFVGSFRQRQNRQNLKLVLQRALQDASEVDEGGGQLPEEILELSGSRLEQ
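Test system: Stable human MrgX1 HEK293 cell line | Schedule: Overnight plating before 1 h dye loading | Read-out basis: Baseline-normalised fluorescence change ratio, B-scored | Detection: Kinetic calcium dye fluorescence, Fluo-4 NW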
MrgX1 antag: antagonists of human MrgX1 receptor, primary screen, HEK293 cells, Fluo-4 calcium flux | Mas-related G-protein coupled receptor member X1 (Homo sapiens), Q96LB2 | BAM8-22 antagonism; active compounds read low | B-score at 10 µM | 310,000 tested, 1.3% active;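 active means calcium-response B-score plate-corrected more than 3 library SD below zero, starting fluorescence within 5 deviations, no agonist response on first addition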;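 further: peak minus trough fluorescence over baseline after final BAM8-22 challenge near maximal dose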
RGS4 act: RGS4 potentiators or activators, primary screen, cell-based, HEK293 M3R inducible RGS4, calcium flux; carbachol calcium flux Fluo4; active compounds read low; B-score at 10 µM; 310,000 tested, 0.92% active;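 active means B-score of the integrated calcium signal more than 4 SD below the library mean, with starting fluorescence not abnormally high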;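 further: negative B-score means reduced calcium response which marks RGS4 activation or potentiation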
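Assay system: Inducible-RGS4 HEK293 cells carrying M3 receptor | Schedule: Compound preincubation 20 min at room temperature before agonist | Signal: Kinetic calcium fluorescence imaging with Fluo4-AM dye, 2 µM | Read-out basis: B score from integrated fluorescence ratio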
MrgX1 allo act: positive allosteric modulators of MrgX1, primary screen, HEK293 cells, Fluo-4 calcium flux; B-score at 10 µM; Mas-related G-protein coupled receptor member X1 (Homo sapiens), Q96LB2; AID 588675, 2011; 310,000 tested, 0.63% active; FDSS; active compounds read high;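 active means plate-corrected calcium response at least 3 library SD above typical, normal starting fluorescence, not activating the receptor alone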;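 further: compound read alongside a low EC10 to EC30 dose of BAM8-22 agonist; peak minus trough fluorescence over baseline measured at the second addition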
RGS4 inh valid: enhanced carbachol calcium response, M3R/RGS4 cells, RGS4 inhibitor project, cell-based, validation screen, HEK293 M3R/RGS4, calcium flux; AID 492999, 2010; calcium response, % at 10 µM; carbachol calcium Fluo-4 fluorescence; carbachol added at its EC20; 0 = buffer wells, 100 = carbachol control; 1,700 tested, 65% active; shares compounds with RGS4 block;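 active means duplicate-averaged calcium response above the buffer-only control mean plus 5 SD of those controls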;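 further: integrated fluorescence ratio F max minus min over baseline F0; higher response in RGS4-induced cells means RGS4 inhibition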
M3R Ca ctr: carbachol calcium response in non-induced M3R cells, confirmation, counter-screen for RGS4 inhibitor project, cell-based, HEK293 M3R; shares compounds with RGS4 block; carbachol calcium Fluo-4; submaximal (EC20) carbachol stimulus; buffer wells 0%, carbachol control wells 100%; activity (percent), % at 10 µM; 1,900 tested, 20% active; call rule not given here;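 further: RGS4 induction absent so cells express M3R without RGS4; higher means more calcium signal and flags a non-specific hit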
M3R basal Ca ctr: second counter-screen for RGS4 inhibitors: non-induced cells without carbachol; shares compounds with RGS4 block; HEK293 M3R/RGS4 non-induced, Fluo-4 calcium, no carbachol; normalised: buffer wells 0%, carbachol wells 100%; calcium response (agonist-mode artifact), % at 10 µM; 1,900 tested, 22% active; AID 493001;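 active means duplicate-averaged calcium rise in uninduced cells above buffer wells' mean plus 5 SD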
Of the large screens only hits and unclear results are named; the others gave an inactive call (follow-up assays come after a bar, where shown).

CCSc1nc2ccccc2n1C(=O)/C=C/c1ccc(OC)c(OC)c1	RGS4 block 11 | RGS4 inh valid 12% | M3R Ca ctr inactive | M3R basal Ca ctr inactive
O=C(/C=C/NNC(=O)c1ccccc1)c1ccccc1	none | M3R Ca ctr inactive | M3R basal Ca ctr inactive
COc1ccc2ccc(O)c(CN(C)CC(=O)Nc3ccccc3C(F)(F)F)c2c1	none
CC(=O)C1=C(O)C(=O)N(c2cc(C(C)(C)C)on2)C1c1ccc(C(C)C)cc1 (stereo not drawn)	none | RGS4 inh valid inactive | M3R Ca ctr inactive | M3R basal Ca ctr 56%
Cc1ccsc1/C=N/NC(=O)c1sccc1C	none
CNc1nc2c(N)ncnc2n1[C@H]1O[C@@H](CO)[C@H](O)[C@@H]1O	RGS4 block 6.8 | RGS4 inh valid 13% | M3R Ca ctr 36% | M3R basal Ca ctr inactive
N#Cc1c(N2CCOCC2)nc(-c2ccco2)c2c1CCCC2	none | RGS4 inh valid inactive | M3R Ca ctr inactive | M3R basal Ca ctr inactive
CC(=O)/C(N=Nc1cccc(C(F)(F)F)c1)=C(\C)O	none
C=CCn1c(SCc2ccc(C#N)cc2)nnc1-c1cccc(Cl)c1	none
NC(=O)c1cc2ccc(O)cc2oc1=Nc1ccccc1	none (no result: MrgX1 agonist, MrgX1 antag, MrgX1 allo act) | RGS4 inh valid inactive | M3R Ca ctr inactive | M3R basal Ca ctr inactive
O=C(CCSc1nc2ccccc2s1)N/N=C/c1c(O)ccc2ccccc12	none
COc1cccc(-c2csc(NC3OC(=O)c4c3ccc(OC)c4OC)n2)c1 (stereo not drawn)	none | M3R Ca ctr inactive | M3R basal Ca ctr inactive
O=C(Cc1cccs1)N1CCC(c2nc3c(nnn3Cc3ccccc3)c(=O)[nH]2)CC1	none | RGS4 inh valid inactive | M3R Ca ctr inactive | M3R basal Ca ctr inactive
Cc1ccc(-c2csc(Nc3ccccn3)n2)cc1	RGS4 block 9.1 | RGS4 inh valid inactive | M3R Ca ctr inactive | M3R basal Ca ctr inactive
COc1ccc(Cl)cc1NC(=O)c1cc(-c2ccccc2O)n[nH]1	RGS4 block 5.5 | RGS4 inh valid 5.0% | M3R Ca ctr inactive | M3R basal Ca ctr inactive
Cc1cc(-c2csc(Nc3ccccn3)n2)ccc1F	RGS4 block 5.4 | RGS4 inh valid 16% | M3R Ca ctr inactive | M3R basal Ca ctr inactive
CN(C)C(=O)N1CCN(c2nc(-c3ccccc3)cs2)CC1	none
COc1ccc(C(=O)/C=C/c2cc(C(=O)O)cc3c2OCOC3)c(O)c1	RGS4 block 24 | RGS4 inh valid 64% | M3R Ca ctr 70% | M3R basal Ca ctr inactive
COc1ccc2c(c1OC)C(=O)OC2Nc1nc(-c2cc3ccccc3oc2=O)cs1 (stereo not drawn)	none
O=C(NC(=S)NNC(=O)c1ccccc1O)c1ccc(F)cc1	none
CCOc1cc(/C=C2/C(=O)ON=C2C)ccc1OCc1ccccc1F	RGS4 block 9.4, RGS4 act -7 | RGS4 inh valid inactive | M3R Ca ctr inactive | M3R basal Ca ctr 94%
O=C(CN1C(=O)c2ccc([N+](=O)[O-])cc2C1=O)NCC1CCCO1 (stereo not drawn)	none
O=S(=O)(Nc1ccc2c(c1)OCCO2)c1c(F)cccc1F	none
CCOc1c(Br)cc(/C=C2\N=C(C)OC2=O)cc1Br	RGS4 block 4.7 | RGS4 inh valid 66% | M3R Ca ctr 37% | M3R basal Ca ctr inactive
Cc1cc(C)n(CC(O)Cn2c3ccc(Cl)cc3c3cc(Cl)ccc32)c(=O)n1 (stereo not drawn)	RGS4 block 8 | RGS4 inh valid 25.0% | M3R Ca ctr inactive | M3R basal Ca ctr inactive
CC(=O)OCCSc1c(-c2ccccc2)c2cc(Cl)ccc2[nH]c1=O	RGS4 block 4.8 | RGS4 inh valid 14% | M3R Ca ctr inactive | M3R basal Ca ctr inactive
COc1ccc(S(=O)(=O)N2CCCC2CNC(=O)C(=O)Nc2cccc(F)c2)cc1 (stereo not drawn)	none
O=c1[nH][nH]c(-c2ccccc2O)c1C(C[N+](=O)[O-])c1cccc(Cl)c1 (stereo not drawn)	none
NS(=O)(=O)c1cccc(NC(=O)COC(=O)c2cc(-c3ccc(Cl)cc3)nc3ccccc23)c1	RGS4 block 5.6 | RGS4 inh valid 14% | M3R Ca ctr inactive | M3R basal Ca ctr inactive
COc1cc(/C=C(\C#N)C(=O)Nc2cccc(C(=O)O)c2)ccc1OCc1ccc(F)cc1	none
CC(C)[C@H](NC(=O)N1CCn2c1nc1ccccc12)C(=O)NC1CCCCC1	none
O=C(C1=C[C@@H](C2CC2)C[C@@H](OCCCCO)O1)N1CCN(Cc2ccccc2)CC1	none
COc1cccc(NC2=C(NCCO)C(=O)c3ccccc3C2=O)c1	none
Cn1c(SCC(=O)N=Nc2c(O)[nH]c3ccccc23)nc2ccccc21	none
O=C(O)C(NC(=O)C1CCCN1C(=O)OCc1ccccc1)c1ccccc1 (stereo not drawn)	none
O=C(COC(=O)/C=C/c1cccs1)Nc1nc(-c2ccccc2)cs1	RGS4 block 15 | RGS4 inh valid 50% | M3R Ca ctr 53% | M3R basal Ca ctr inactive
OCC1CCCN(c2nc(CN3CCCCC3)nc3scc(-c4ccccc4)c23)C1 (stereo not drawn)	none
COc1ccc(C2c3c(-c4ccccc4O)n[nH]c3C(=O)N2Cc2ccco2)cc1OC (stereo not drawn)	none
CCN=C1S/C(=C\c2cc(Cl)c(OC)c(OC)c2)C(=O)N1CC	none
Cc1ccc(C)c(/C=N/Nc2nc3ccccc3c(=O)n2O)c1	none
O=c1nc(N2CCCC2)nc(Nc2ccccc2)[nH]1	none | RGS4 inh valid inactive | M3R Ca ctr inactive | M3R basal Ca ctr inactive

Screening data deposited in PubChem BioAssay by Johns Hopkins Ion Channel Center.
